The nature of data set [1]: Low volume of distribution of compound determined after iv administration at 1 mg/kg dose as a solution(1 mg/mL) in a PEG 300:H2O(3:1). To be noted: rat, in vivo, read-out: Vdss. It is filed as ADME, organism-based. More on the design: dose 1 mg/kg, route intravenous. A digest of the protocol: (§1)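 Single rat, cannulated, given 100 units heparin, recovered 48 h, fasted overnight. Dosed 1 mg/kg iv bolus (1 mL/kg) in PEG 300:water 3:1. Serial blood sampled to 6 h and plasma analysed by LC-MS/MS with diazepam internal standard. Cl in mL/min/kg from plasma, T1/2 in hours from 1–3 h data, Vdss in L/kg.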

In data set [2] the target is T1, GABA-A receptor; alpha-5/beta-3/gamma-2 (Homo sapiens, UniProt P18507+P28472+P31644).
T1 sequence (P18507 whole entry): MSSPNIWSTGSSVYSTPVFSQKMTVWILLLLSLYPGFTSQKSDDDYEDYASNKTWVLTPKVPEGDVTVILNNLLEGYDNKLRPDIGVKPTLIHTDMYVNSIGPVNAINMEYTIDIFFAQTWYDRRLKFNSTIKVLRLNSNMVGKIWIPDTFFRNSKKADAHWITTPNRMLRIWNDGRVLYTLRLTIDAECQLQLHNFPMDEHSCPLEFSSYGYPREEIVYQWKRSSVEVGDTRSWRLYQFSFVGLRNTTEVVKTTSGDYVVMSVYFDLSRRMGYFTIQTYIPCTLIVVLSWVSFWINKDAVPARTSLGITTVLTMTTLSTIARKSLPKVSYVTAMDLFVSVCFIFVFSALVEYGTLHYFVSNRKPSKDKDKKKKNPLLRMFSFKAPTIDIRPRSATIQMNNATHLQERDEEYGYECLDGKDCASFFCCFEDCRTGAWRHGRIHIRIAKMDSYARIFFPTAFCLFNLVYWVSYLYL
T1 sequence (P28472 whole entry): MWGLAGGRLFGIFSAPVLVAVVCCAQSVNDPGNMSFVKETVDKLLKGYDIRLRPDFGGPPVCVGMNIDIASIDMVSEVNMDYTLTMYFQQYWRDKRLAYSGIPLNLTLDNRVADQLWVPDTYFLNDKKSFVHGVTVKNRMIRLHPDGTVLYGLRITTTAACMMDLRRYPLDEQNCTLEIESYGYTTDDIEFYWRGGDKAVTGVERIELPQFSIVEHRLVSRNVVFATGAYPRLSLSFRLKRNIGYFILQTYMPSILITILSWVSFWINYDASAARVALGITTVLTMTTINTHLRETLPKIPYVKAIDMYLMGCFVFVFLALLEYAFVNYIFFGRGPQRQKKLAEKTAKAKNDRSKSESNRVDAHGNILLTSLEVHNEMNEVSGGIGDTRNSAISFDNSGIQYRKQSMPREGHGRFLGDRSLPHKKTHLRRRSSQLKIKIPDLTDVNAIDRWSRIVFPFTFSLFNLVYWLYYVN
T1 sequence (P31644 whole entry): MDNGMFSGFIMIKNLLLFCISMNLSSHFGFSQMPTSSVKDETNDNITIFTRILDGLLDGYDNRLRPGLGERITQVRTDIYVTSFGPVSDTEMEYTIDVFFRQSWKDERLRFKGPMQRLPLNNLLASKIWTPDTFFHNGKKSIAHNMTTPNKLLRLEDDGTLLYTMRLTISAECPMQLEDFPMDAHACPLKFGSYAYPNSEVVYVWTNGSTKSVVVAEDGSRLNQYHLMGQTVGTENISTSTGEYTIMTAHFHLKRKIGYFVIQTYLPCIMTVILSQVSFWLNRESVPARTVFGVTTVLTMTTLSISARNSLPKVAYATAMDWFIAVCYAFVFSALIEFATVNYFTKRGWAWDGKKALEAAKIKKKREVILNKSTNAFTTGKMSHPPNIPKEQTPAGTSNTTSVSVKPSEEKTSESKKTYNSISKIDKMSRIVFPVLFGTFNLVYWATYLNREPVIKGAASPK
Nature of the data set: Displacement of [3H]-Ro- 15-1788 binding from human recombinant Gamma-aminobutyric acid A receptor alpha-5-beta-3-gamma-2 expressed in mouse fibroblast L(tk-) cells (30 min at 24 degrees C, pH 7.4). It is filed as cell-based. The method, boiled down: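 Membranes from L(tk-) cells stably expressing human α1, α3 or α5 β3γ2 in 50 mM Tris pH 7.4. [3H]Ro15-1788 at 1.8 nM final, 30 min at 24 °C. Nonspecific binding set with 10 µM flunitrazepam, total binding in 0.1% DMSO. Filtration, scintillation counting. Ki is mean ± SEM of ≥3 independent determinations.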

A short description of data set [3]: Clearance of compound determined after iv administration at 1 mg/kg dose as a solution(1 mg/mL) in a PEG 300:H2O(3:1). It is filed as ADME, organism-based. Also noted: dose 1 mg/kg, route intravenous. To be noted: rat, in vivo. A digest of the protocol:
as §1

A short description of data set [4]: Half life of compound determined after iv administration at 1 mg/kg dose as a solution(1 mg/mL) in a PEG 300:H2O(3:1). It is filed as ADME, organism-based. Also noted: dose 1 mg/kg, route intravenous. The note with it: rat, in vivo. A digest of the protocol:
as §1

Data set [5] deals with T2, GABA-A receptor; alpha-3/beta-3/gamma-2 (Homo sapiens) (UniProt P18507+P28472+P34903). As to the kind of experiment: Maximum inhibition of GABA EC20 response at GABA-A receptor alpha-3-beta-3-gamma-2,n=3. It is filed as protein-complex assay. A digest of the protocol: (§2)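 Whole-cell patch clamp of L(tk-) cells stably expressing human α1, α3 or α5 β3γ2s, perfused with bicarbonate saline pH 7.2, CsCl pipette solution pH 7.3. Drugs applied by double-barrelled pipette; GABA in 5 s pulses at 30 s intervals. Modulation measured against a GABA EC20 set for each cell; curves fitted to a Hill equation.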

In data set [6] the target is T3, GABA-A receptor; alpha-5/beta-3/gamma-2 (Homo sapiens) (UniProt P18507+P28472+P31644). As to the kind of experiment: Maximum inhibition of GABA EC20 response at GABA-A receptor alpha-5-beta-3-gamma-2, n=4. It is filed as protein-complex assay. The method, boiled down:
as §2

Data set [7] deals with T3, GABA-A receptor; alpha-5/beta-3/gamma-2 (Homo sapiens). Nature of the data set: Efficacy at GABAA alpha-5-beta-3-gamma-2 receptor expressed in mouse fibroblast L(tk-) cells measured at 300 nM derived from at least three plates/day screened over a minimum of 2 days. It is filed as functional, cell-based. The method, boiled down: (§3)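 FRET membrane-potential (VIPR) assay in L(tk-) cells with receptor expression induced 24 h by 1 µM dexamethasone. Dye-loaded 30 min in low-Cl- HEPES buffer pH 7.4: 4 µM CC2-DMPE, 1 µM DiSBAC2(3), 0.5 mM tartrazine. Basal read 8 s, compound at 300 nM, half-maximal GABA 22 s later, 1 Hz reads. Background-subtracted 460/580 nm ratio, normalized to DMCM as -100%.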

The target in data set [8] is T1, GABA-A receptor; alpha-5/beta-3/gamma-2. As to the kind of experiment: Negative logarithm of effective concentration against GABA-A alpha-5-beta-3-gamma-2 receptor. It is filed as protein-complex assay. A digest of the protocol:
as §2

In data set [9] the target is T2, GABA-A receptor; alpha-3/beta-3/gamma-2 (Homo sapiens). Nature of the data set: Efficacy at GABAA alpha-3-beta-3-gamma-2 receptor expressed in mouse fibroblast L(tk-) cells measured at 300 nM derived from at least three plates/day screened over a minimum of 2 days. It is filed as functional, cell-based. The method, boiled down:
as §3

The structures appear in SMILES notation.

Turning to `N#Cc1cccc(-c2cnnc(-c3ccccc3)c2)c1`, the Vd in data set [1] is 1.5 L/kg. Further, in [2], the inhibition constant (Ki) is 5.2 nM. Further, the clearance in [3] turned out to be 36 mL/min/kg. In data set [4], this compound showed a half-life of 36 min. In addition, the Maximum inhibition in data set [5] is -16%; in data set [6], -37%. Besides, the Efficacy in data set [7] is -32; in data set [9] it was -4. Also, the EC50 in data set [8] is 7.41 nM.

The record behind these values is ChEMBL document CHEMBL1141088, “A new pyridazine series of GABAA alpha5 ligands” (J Med Chem, 2005).
